# From ChEMBL document CHEMBL5058577, “EUbOPEN Chemogenomics Library 2 (Multiplex)” (2022)
# Tested on: HEK-293T
# Assay: Multiplex assay against HEK293T
# Format: toxicity, cell-based
# Conditions: human
# How it was run: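 Cells were classed with CellPathfinder machine-learning gating, first as Hoechst high-intensity objects or normal cells, then (normal cells) as healthy, pyknosed or fragmented nuclei, and finally (pyknosed cells) as mitotic or apoptotic. Staining of live cells at seeding used Hoechst33342, BioTracker Green Microtubule Cytoskeleton Dye, MitoTracker Red and Annexin V Alexa Fluor 680, with imaging on a CQ1 microscope at 37°C and 5% CO2 after compound addition. Tubulin, mitochondrial-mass and membrane-permeability phenotypes are per cents of healthy-nucleus cells.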
# [1] = 12 h, 1 µM, compound concentration 1 uM, replicate 1
# [2] = 12 h, 1 µM, compound concentration 1 uM, replicate 2
# [3] = 12 h, 10 µM, compound concentration 10 uM, replicate 1
# [4] = 12 h, 10 µM, compound concentration 10 uM, replicate 2
# [5] = 24 h, 1 µM, compound concentration 1 uM, replicate 1
# [6] = 24 h, 1 µM, compound concentration 1 uM, replicate 2
# [7] = 24 h, 10 µM, compound concentration 10 uM, replicate 1
# [8] = 24 h, 10 µM, compound concentration 10 uM, replicate 2
# [9] = 48 h, 1 µM, compound concentration 1 uM, replicate 1
# [10] = 48 h, 1 µM, compound concentration 1 uM, replicate 2
# [11] = 48 h, 10 µM, compound concentration 10 uM, replicate 1
# [12] = 48 h, 10 µM, compound concentration 10 uM, replicate 2
smiles,measurement,setting,value
CC(C)C[C@H](CO)Nc1nc(S[C@@H](C)c2ccccc2)nc2nc(N)sc12 [AZD-8797],Population Apoptotic (%),[1],39%
same,Population Fragmented Nuclei (%),[1],2%
same,Population Healthy Nuclei (%),[1],81%
same,Population Hoechst High Intensity Objects (%),[1],4%
same,Population Membrane Permeable-Phenotype (%),[1],0%
same,Population Mitochondria Different-Phenotype (%),[1],44%
same,Population Mitotic Cells (%),[1],60%
same,Population Normal (%),[1],95%
same,Population Pyknosed Nuclei (%),[1],15%
same,Population Tubulin-Different-Phenotype (%),[1],27%
same,Total Cell Count,[1],326
same,Population Apoptotic (%),[2],46%
same,Population Fragmented Nuclei (%),[2],8%
same,Population Healthy Nuclei (%),[2],72%
same,Population Hoechst High Intensity Objects (%),[2],7%
same,Population Mitochondria Different-Phenotype (%),[2],57%
same,Population Mitotic Cells (%),[2],53%
same,Population Normal (%),[2],92%
same,Population Pyknosed Nuclei (%),[2],18%
same,Population Tubulin-Different-Phenotype (%),[2],22%
same,Total Cell Count,[2],356
same,Population Apoptotic (%),[3],65%
same,Population Fragmented Nuclei (%),[3],9%
same,Population Healthy Nuclei (%),[3],71%
same,Population Hoechst High Intensity Objects (%),[3],10%
same,Population Membrane Permeable-Phenotype (%),[3],0%
same,Population Mitochondria Different-Phenotype (%),[3],70%
same,Population Mitotic Cells (%),[3],34%
same,Population Normal (%),[3],89%
same,Population Pyknosed Nuclei (%),[3],18%
same,Population Tubulin-Different-Phenotype (%),[3],56%
same,Total Cell Count,[3],279
same,Population Apoptotic (%),[4],67%
same,Population Fragmented Nuclei (%),[4],6%
same,Population Healthy Nuclei (%),[4],75%
same,Population Mitochondria Different-Phenotype (%),[4],75%
same,Population Mitotic Cells (%),[4],32%
same,Population Tubulin-Different-Phenotype (%),[4],39%
same,Total Cell Count,[4],345
same,Population Apoptotic (%),[5],37%
same,Population Fragmented Nuclei (%),[5],7%
same,Population Healthy Nuclei (%),[5],76%
same,Population Hoechst High Intensity Objects (%),[5],3%
same,Population Membrane Permeable-Phenotype (%),[5],0%
same,Population Mitochondria Different-Phenotype (%),[5],25%
same,Population Mitotic Cells (%),[5],62%
same,Population Normal (%),[5],97%
same,Population Pyknosed Nuclei (%),[5],15%
same,Population Tubulin-Different-Phenotype (%),[5],16%
same,Total Cell Count,[5],400
same,Population Apoptotic (%),[6],45%
same,Population Healthy Nuclei (%),[6],81%
same,Population Hoechst High Intensity Objects (%),[6],5%
same,Population Mitochondria Different-Phenotype (%),[6],42%
same,Population Mitotic Cells (%),[6],54%
same,Population Normal (%),[6],94%
same,Population Pyknosed Nuclei (%),[6],11%
same,Population Tubulin-Different-Phenotype (%),[6],14%
same,Total Cell Count,[6],421
same,Population Apoptotic (%),[7],54%
same,Population Fragmented Nuclei (%),[7],8%
same,Population Healthy Nuclei (%),[7],73%
same,Population Hoechst High Intensity Objects (%),[7],9%
same,Population Membrane Permeable-Phenotype (%),[7],0%
same,Population Mitochondria Different-Phenotype (%),[7],64%
same,Population Mitotic Cells (%),[7],45%
same,Population Normal (%),[7],90%
same,Population Pyknosed Nuclei (%),[7],17%
same,Population Tubulin-Different-Phenotype (%),[7],39%
same,Total Cell Count,[7],346
same,Population Apoptotic (%),[8],51%
same,Population Fragmented Nuclei (%),[8],9%
same,Population Healthy Nuclei (%),[8],77%
same,Population Hoechst High Intensity Objects (%),[8],8%
same,Population Mitochondria Different-Phenotype (%),[8],71%
same,Population Mitotic Cells (%),[8],48%
same,Population Normal (%),[8],91%
same,Population Pyknosed Nuclei (%),[8],12%
same,Population Tubulin-Different-Phenotype (%),[8],36%
same,Total Cell Count,[8],393
same,Population Apoptotic (%),[9],43%
same,Population Fragmented Nuclei (%),[9],15%
same,Population Healthy Nuclei (%),[9],78%
same,Population Hoechst High Intensity Objects (%),[9],1%
same,Population Membrane Permeable-Phenotype (%),[9],0%
same,Population Mitochondria Different-Phenotype (%),[9],16%
same,Population Mitotic Cells (%),[9],56%
same,Population Normal (%),[9],98%
same,Population Pyknosed Nuclei (%),[9],6%
same,Population Tubulin-Different-Phenotype (%),[9],10%
same,Total Cell Count,[9],663
same,Population Apoptotic (%),[10],24%
same,Population Fragmented Nuclei (%),[10],12%
same,Population Healthy Nuclei (%),[10],79%
same,Population Hoechst High Intensity Objects (%),[10],3%
same,Population Membrane Permeable-Phenotype (%),[10],1%
same,Population Mitochondria Different-Phenotype (%),[10],24%
same,Population Mitotic Cells (%),[10],75%
same,Population Normal (%),[10],96%
same,Population Pyknosed Nuclei (%),[10],8%
same,Population Tubulin-Different-Phenotype (%),[10],13%
same,Total Cell Count,[10],681
same,Population Apoptotic (%),[11],60%
same,Population Fragmented Nuclei (%),[11],16%
same,Population Healthy Nuclei (%),[11],72%
same,Population Hoechst High Intensity Objects (%),[11],7%
same,Population Membrane Permeable-Phenotype (%),[11],0%
same,Population Mitochondria Different-Phenotype (%),[11],57%
same,Population Mitotic Cells (%),[11],39%
same,Population Normal (%),[11],92%
same,Population Pyknosed Nuclei (%),[11],11%
same,Population Tubulin-Different-Phenotype (%),[11],28%
same,Total Cell Count,[11],416
same,Population Apoptotic (%),[12],52%
same,Population Fragmented Nuclei (%),[12],15%
same,Population Healthy Nuclei (%),[12],75%
same,Population Hoechst High Intensity Objects (%),[12],6%
same,Population Mitochondria Different-Phenotype (%),[12],52%
same,Population Mitotic Cells (%),[12],47%
same,Population Normal (%),[12],93%
same,Population Pyknosed Nuclei (%),[12],8%
same,Population Tubulin-Different-Phenotype (%),[12],21%
same,Total Cell Count,[12],530
